# Tests used:
# [1] = target: T1, Sodium-dependent serotonin transporter (Rattus norvegicus, UniProt P31652); experiment: Inhibition of high affinity 5-HT uptake at concentration of 1 uM; assay type: functional
# Rattus norvegicus [2] = species: Rattus norvegicus; experiment: Michaelis-Menten constant was reported for high affinity transport of choline; assay type: functional
# In short: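 Rat forebrain crude synaptosome aliquots (0.27–0.3 mg protein) were equilibrated at 30 °C. [3H]choline was added at 10 nM to 10 μM and uptake run 3 min, within the linear range. Parallel 0 °C incubations corrected for nonspecific binding and diffusion. Reactions were stopped by ice cooling, centrifuged at 800g, and the pellets washed with ice-cold KRB.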
# Rattus norvegicus [3] = species: Rattus norvegicus; experiment: (§1) Inhibition of high affinity dopamine uptake at concentration of 1 uM; assay type: functional
# [4] = target: T1, Sodium-dependent serotonin transporter; experiment: Inhibition constant of high-affinity 5-HT uptake
# In short: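 Rat forebrain crude synaptosomes took up [3H]serotonin (0.727 Ci/mmol) for 3 min at 30 °C, with and without inhibitor, as for the choline assay. IC50 came from nonlinear regression or Hill plots over 5–10 inhibitor concentrations. Ki was derived with Cheng-Prusoff, using the serotonin transport Km measured over 10 nM to […] substrate.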
# [5] = target: T2, Sodium-dependent dopamine transporter (Rattus norvegicus, UniProt P23977); experiment: as §1; assay type: functional
# [6] = target: T2, Sodium-dependent dopamine transporter; experiment: Inhibition constant of high-affinity dopamine uptake
# In short: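 Crude synaptosomes from adult male Long-Evans rat forebrain (Gray–Whittaker method) were incubated with [3H]dopamine (0.72 Ci/mmol) for 3 min at 30 °C alongside 0 °C blanks, with inhibitor at 5–10 concentrations between 10 µM and 10 mM. Uptake was stopped on ice and pellets were washed in KRB. IC50 came from regression or Hill plots, and Ki from Cheng–Prusoff using dopamine Km 1.4 µM.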
# [7] = substrate: C[N+](C)(C)CC(O)c1ccc(O)c(O)c1
# [8] = substrate: C[N+](C)(C)CC(O)c1ccc(O)c(O)c1; remark: listed apart in the source
# [9] = substrate: C[N+](C)(C)CC(O)c1ccc(O)c(O)c1; remark: listed apart in the source
# [10] = substrate: C[N+](C)(C)CC(O)c1ccc(O)c(O)c1; remark: listed apart in the source
# [11] = substrate: C[N+](C)(C)CC(O)c1ccc(O)c(O)c1; remark: listed apart in the source
# [12] = substrate: C[N+](C)(C)CC(O)c1ccc(O)c(O)c1; remark: listed apart in the source
molecule,measurement,setting,value
C[N+](C)(C)c1cccc(O)c1O,IC50,[1],213 µM
same,Km,Rattus norvegicus [2],1000 µM
same,IC50,Rattus norvegicus [3],196 µM
same,Ki,[4],90 µM
C[N+](C)(C)CC(O)c1ccc(O)c(O)c1 (centres undefined) [CATECHOLINE],IC50,[1],3600 µM
same,IC50,[5],949 µM
same,Ki,[4],390 µM
same,Ki,[6],530 µM
"Sodium-dependent dopamine transporter (Rattus norvegicus), P23977 (protein) MSKSKCSVGPMSSVVAPAKESNAVGPREVELILVKEQNGVQLTNSTLINPPQTPVEAQERETWSKKIDFLLSVIGFAVDLANVWRFPYLCYKNGGGAFLVPYLLFMVIAGMPLFYMELALGQFNREGAAGVWKICPVLKGVGFTVILISFYVGFFYNVIIAWALHYFFSSFTMDLPWIHCNNTWNSPNCSDAHASNSSDGLGLNDTFGTTPAAEYFERGVLHLHQSRGIDDLGPPRWQLTACLVLVIVLLYFSLWKGVKTSGKVVWITATMPYVVLTALLLRGVTLPGAMDGIRAYLSVDFYRLCEASVWIDAATQVCFSLGVGFGVLIAFSSYNKFTNNCYRDAIITTSINSLTSFSSGFVVFSFLGYMAQKHNVPIRDVATDGPGLIFIIYPEAIATLPLSSAWAAVFFLMLLTLGIDSAMGGMESVITGLVDEFQLLHRHRELFTLGIVLATFLLSLFCVTNGGIYVFTLLDHFAAGTSILFGVLIEAIGVAWFYGVQQFSDDIKQMTGQRPNLYWRLCWKLVSPCFLLYVVVVSIVTFRPPHYGAYIFPDWANALGWIIATSSMAMVPIYATYKFCSLPGSFREKLAYAITPEKDHQLVDRGEVRQFTLRHWLLL",Km,[7],1400 µM
same,Vmax (pM min-1 mg-1),[8],53
"Sodium- and chloride-dependent creatine transporter 1 (Rattus norvegicus), P28570 (protein) MAKKSAENGIYSVSGDEKKGPLIVSGPDGAPSKGDGPAGLGAPSSRLAVPPRETWTRQMDFIMSCVGFAVGLGNVWRFPYLCYKNGGGVFLIPYVLIALVGGIPIFFLEISLGQFMKAGSINVWNICPLFKGLGYASMVIVFYCNTYYIMVLAWGFYYLVKSFTTTLPWATCGHTWNTPDCVEIFRHEDCANASLANLTCDQLADRRSPVIEFWENKVLRLSTGLEVPGALNWEVTLCLLACWVLVYFCVWKGVKSTGKIVYFTATFPYVVLVVLLVRGVLLPGALDGIIYYLKPDWSKLGSPQVWIDAGTQIFFSYAIGLGALTALGSYNRFNNNCYKDAIILALINSGTSFFAGFVVFSILGFMATEQGVHISKVAESGPGLAFIAYPRAVTLMPVAPLWAALFFFMLLLLGLDSQFVGVEGFITGLLDLLPASYYFRFQREISVALCCALCFVIDLSMVTDGGMYVFQLFDYYSASGTTLLWQAFWECVVVAWVYGADRFMDDIACMIGYRPCPWMKWCWSFFTPLVCMGIFIFNVVYYKPLVYNNTYVYPWWGEAMGWAFALSSMLCVPLHLLGCLLRAKGTMAERWQHLTQPIWGLHHLEYRAQDADVRGLTTLTPVSESSKVVVVESVM",Km,[9],2040 µM
same,Vmax (pM min-1 mg-1),[10],22
"Sodium-dependent serotonin transporter (Rattus norvegicus), P31652 (protein) METTPLNSQKVLSECKDREDCQENGVLQKGVPTTADRAEPSQISNGYSAVPSTSAGDEASHSIPAATTTLVAEIRQGERETWGKKMDFLLSVIGYAVDLGNIWRFPYICYQNGGGAFLLPYTIMAIFGGIPLFYMELALGQYHRNGCISIWRKICPIFKGIGYAICIIAFYIASYYNTIIAWALYYLISSLTDRLPWTSCTNSWNTGNCTNYFAQDNITWTLHSTSPAEEFYLRHVLQIHQSKGLQDLGTISWQLTLCIVLIFTVIYFSIWKGVKTSGKVVWVTATFPYIVLSVLLVRGATLPGAWRGVVFYLKPNWQKLLETGVWVDAAAQIFFSLGPGFGVLLAFASYNKFNNNCYQDALVTSVVNCMTSFVSGFVIFTVLGYMAEMRNEDVSEVAKDAGPSLLFITYAEAIANMPASTFFAIIFFLMLITLGLDSTFAGLEGVITAVLDEFPHIWAKRREWFVLIVVITCVLGSLLTLTSGGAYVVTLLEEYATGPAVLTVALIEAVAVSWFYGITQFCSDVKEMLGFSPGWFWRICWVAISPLFLLFIICSFLMSPPQLRLFQYNYPHWSIVLGYCIGMSSVICIPTYIIYRLISTPGTLKERIIKSITPETPTEIPCGDIRMNAV",Vmax (pM min-1 mg-1),[11],23
same,Km,[12],150 µM
